Consider 1 molecule from ChEMBL document CHEMBL4354843, “Structure-Based Design of a Potent and Selective Covalent Inhibitor for SRC Kinase That Targets a P-Loop Cysteine” (J Med Chem, 2020).

For experiment [1], the system named is ALK tyrosine kinase receptor (Homo sapiens), Q9UM73 [L1196M]. As to the kind of experiment: Binding affinity to wild-type human partial length ALK L1196M mutant (I1088 to E1409 residues) expressed in mammalian expression system assessed as residual binding level at 1 uM by Kinomescan method relative to control.
In experiment [2] the target is Tyrosine-protein kinase Blk (Homo sapiens) (UniProt P51451). The experiment in a line: Binding affinity to wild-type human partial length BLK (G211 to L503 residues) expressed in bacterial expression system assessed as residual binding level at 1 uM by Kinomescan method relative to control. The essentials: (§1)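 KinomeScan, an active site-directed competition binding panel of 468 kinases. The test compound was at 1 μM. The readout is remaining kinase binding as a percentage of the DMSO control. Scores above 35% were treated as weak binding and not listed.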

In experiment [3] the target is Cyclin-dependent kinase 8 (Homo sapiens) (UniProt P49336). The experiment in a line: Binding affinity to wild-type human partial length CDK8 (M1 to T360 residues) expressed in bacterial expression system assessed as residual binding level at 1 uM by Kinomescan method relative to control.
Experiment [4] has as its target Dual specificity protein kinase CLK3 (Homo sapiens) (UniProt P49761). The experiment in a line: Binding affinity to wild-type human full length CLK3 (M1 to R490 residues) expressed in bacterial expression system assessed as residual binding level at 1 uM by Kinomescan method relative to control. The essentials:
(§2)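 Active-site-directed KinomeScan competition binding panel covering 468 kinases, compound tested at 1 μM. Each readout is the kinase signal remaining with compound, expressed as a percentage of the DMSO control. […]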

In experiment [5] the target is Serine/threonine-protein kinase MRCK gamma (Homo sapiens) (UniProt Q6DT37). As to the kind of experiment: Binding affinity to wild-type human partial length DMPK2 (S46 to S408 residues) expressed in bacterial expression system assessed as residual binding level at 1 uM by Kinomescan method relative to control.
In experiment [6] the target is Dual specificity tyrosine-phosphorylation-regulated kinase 1A (Homo sapiens) (UniProt Q13627). As to the kind of experiment: Binding affinity to wild-type human partial length DYRK1A (H129 to S509 residues) expressed in mammalian expression system assessed as residual binding level at 1 uM by Kinomescan method relative to control.
Experiment [7] concerns Epidermal growth factor receptor (Homo sapiens), P00533 [UNDEFINED MUTATION]. The experiment in a line: Binding affinity to human partial length EGFR L747-T751del/Sins mutant expressed in bacterial expression system assessed as residual binding level at 1 uM by Kinomescan method relative to control. Put shortly: (§3)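 KinomeScan active site-directed competition binding panel (468 kinases), compound tested at 1 μM. Result expressed as remaining kinase signal versus DMSO control (percent of control).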

The target of experiment [8] is Beta-adrenergic receptor kinase 1 (Homo sapiens) (UniProt P25098). As to the kind of experiment: Binding affinity to wild-type human full length GRK2 (M1 to L689 residues) expressed in mammalian expression system assessed as residual binding level at 1 uM by Kinomescan method relative to control. Put shortly: as §2
Experiment [9] concerns the target Glycogen synthase kinase-3 beta (Homo sapiens) (UniProt P49841). As to the kind of experiment: Binding affinity to wild-type human full length GSK3B (M1 to T433 residues) expressed in mammalian expression system assessed as residual binding level at 1 uM by Kinomescan method relative to control. Put shortly:
as §1

In experiment [10] the target is Inhibitor of nuclear factor kappa-B kinase subunit epsilon (Homo sapiens) (UniProt Q14164). The experiment in a line: Binding affinity to wild-type human full length IKK-epsilon (M1 to V716 residues) expressed in mammalian expression system assessed as residual binding level at 1 uM by Kinomescan method relative to control. The essentials:
as §2

Experiment [11] addresses Mitogen-activated protein kinase kinase kinase 15 (Homo sapiens) (UniProt Q6ZN16). As to the kind of experiment: Binding affinity to wild-type human partial length MAP3K15 (T625 to L932 residues) expressed in mammalian expression system assessed as residual binding level at 1 uM by Kinomescan method relative to control. The essentials:
(§4)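 Active-site-directed competition binding panel of 468 kinases (KinomeScan), compound at 1 μM. The read-out is kinase remaining bound, given as a percentage of the DMSO control. […]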

For experiment [12], the target named is Dual specificity mitogen-activated protein kinase kinase 5 (Homo sapiens) (UniProt Q13163). The experiment in a line: Binding affinity to wild-type human partial length MEK5 (L98 to P448 residues) expressed in mammalian expression system assessed as residual binding level at 1 uM by Kinomescan method relative to control. The essentials:
as §4

Experiment [13] has as its target Serine/threonine-protein kinase PknB (Mycobacterium tuberculosis) (UniProt P9WI81). As to the kind of experiment: Binding affinity to wild-type Mycobacterium tuberculosis partial length PKNB (M1 to G279 residues) expressed in mammalian expression system assessed as residual binding level at 1 uM by Kinomescan method relative to control. Put shortly:
as §2

Experiment [14] addresses Serine/threonine-protein kinase D3 (Homo sapiens) (UniProt O94806). As to the kind of experiment: Binding affinity to wild-type human partial length PRKD3 (S543 to E863 residues) expressed in bacterial expression system assessed as residual binding level at 1 uM by Kinomescan method relative to control. Put shortly:
as §4

Experiment [15] has as its system Proto-oncogene tyrosine-protein kinase receptor Ret (Homo sapiens), P07949 [V804M]. The experiment in a line: Binding affinity to human partial length RET V804M mutant (E713 to D1014 residues) expressed in bacterial expression system assessed as residual binding level at 1 uM by Kinomescan method relative to control. Put shortly: as §3
In experiment [16] the target is Receptor-interacting serine/threonine-protein kinase 2 (Homo sapiens) (UniProt O43353). As to the kind of experiment: Binding affinity to wild-type human partial length RIPK2 (M1 to K310 residues) expressed in bacterial expression system assessed as residual binding level at 1 uM by Kinomescan method relative to control.
For experiment [17], the target named is Serine/threonine-protein kinase tousled-like 1 (Homo sapiens) (UniProt Q9UKI8). As to the kind of experiment: Binding affinity to wild-type human partial length TLK1 (K447 to A754 residues) expressed in bacterial expression system assessed as residual binding level at 1 uM by Kinomescan method relative to control.
In experiment [18] the target is Dual specificity protein kinase TTK (Homo sapiens) (UniProt P33981). The experiment in a line: Binding affinity to wild-type human partial length TTK (N505 to V798 residues) expressed in bacterial expression system assessed as residual binding level at 1 uM by Kinomescan method relative to control. Put shortly:
(§5)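 Active site-directed competition binding panel (KinomeScan, 468 kinases). Test compound at 1 μM. Read-out is kinase binding remaining versus DMSO control, expressed as percent of control. Scores above 35% are treated as weak binding.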

Experiment [19] concerns the target Non-receptor tyrosine-protein kinase TYK2 (Homo sapiens) (UniProt P29597). The experiment in a line: Binding affinity to wild-type human partial length TYK2 JH1 catalytic domain (V877 to C1187 residues) expressed in mammalian expression system assessed as residual binding level at 1 uM by Kinomescan method relative to control.
The target in experiment [20] is Serine/threonine-protein kinase WNK4 (Homo sapiens) (UniProt Q96J92). The experiment in a line: Binding affinity to wild-type human partial length WNK4 (A31 to D461 residues) expressed in mammalian expression system assessed as residual binding level at 1 uM by Kinomescan method relative to control. The essentials: as §5
Chain of Serine/threonine-protein kinase WNK4 (Homo sapiens) (Q96J92 whole entry, the tested form may be a part): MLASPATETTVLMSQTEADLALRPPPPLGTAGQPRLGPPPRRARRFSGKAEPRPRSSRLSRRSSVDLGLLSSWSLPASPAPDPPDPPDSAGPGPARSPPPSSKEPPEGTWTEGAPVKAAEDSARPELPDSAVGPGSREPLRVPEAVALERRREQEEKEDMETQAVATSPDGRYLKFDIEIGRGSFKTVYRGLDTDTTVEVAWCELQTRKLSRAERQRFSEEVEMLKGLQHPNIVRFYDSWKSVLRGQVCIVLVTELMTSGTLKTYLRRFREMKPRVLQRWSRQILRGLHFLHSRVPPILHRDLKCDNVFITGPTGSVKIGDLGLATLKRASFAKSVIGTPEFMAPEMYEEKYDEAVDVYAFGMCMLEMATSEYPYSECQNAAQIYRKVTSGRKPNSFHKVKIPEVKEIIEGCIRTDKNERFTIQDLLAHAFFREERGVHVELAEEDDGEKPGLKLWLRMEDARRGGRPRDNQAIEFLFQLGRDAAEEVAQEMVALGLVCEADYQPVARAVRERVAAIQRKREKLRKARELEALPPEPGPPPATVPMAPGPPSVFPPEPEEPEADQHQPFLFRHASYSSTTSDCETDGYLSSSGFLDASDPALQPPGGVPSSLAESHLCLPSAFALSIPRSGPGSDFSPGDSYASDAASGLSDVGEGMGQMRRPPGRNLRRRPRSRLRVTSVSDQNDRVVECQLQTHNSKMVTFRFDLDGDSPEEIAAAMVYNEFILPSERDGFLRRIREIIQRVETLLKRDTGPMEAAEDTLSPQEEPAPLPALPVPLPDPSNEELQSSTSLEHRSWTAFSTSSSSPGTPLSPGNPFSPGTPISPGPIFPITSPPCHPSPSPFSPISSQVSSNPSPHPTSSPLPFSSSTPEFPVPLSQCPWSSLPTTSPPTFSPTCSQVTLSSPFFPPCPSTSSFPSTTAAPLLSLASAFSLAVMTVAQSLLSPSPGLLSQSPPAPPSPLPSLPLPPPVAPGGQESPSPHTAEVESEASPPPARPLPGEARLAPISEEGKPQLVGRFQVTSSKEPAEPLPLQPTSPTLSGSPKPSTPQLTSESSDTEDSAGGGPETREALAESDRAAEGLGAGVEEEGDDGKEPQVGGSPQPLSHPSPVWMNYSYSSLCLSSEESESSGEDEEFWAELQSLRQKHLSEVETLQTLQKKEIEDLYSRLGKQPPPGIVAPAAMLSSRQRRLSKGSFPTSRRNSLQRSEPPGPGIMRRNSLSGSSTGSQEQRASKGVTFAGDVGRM

Chain of Serine/threonine-protein kinase MRCK gamma (Homo sapiens) (Q6DT37 whole entry, the tested form may be a part): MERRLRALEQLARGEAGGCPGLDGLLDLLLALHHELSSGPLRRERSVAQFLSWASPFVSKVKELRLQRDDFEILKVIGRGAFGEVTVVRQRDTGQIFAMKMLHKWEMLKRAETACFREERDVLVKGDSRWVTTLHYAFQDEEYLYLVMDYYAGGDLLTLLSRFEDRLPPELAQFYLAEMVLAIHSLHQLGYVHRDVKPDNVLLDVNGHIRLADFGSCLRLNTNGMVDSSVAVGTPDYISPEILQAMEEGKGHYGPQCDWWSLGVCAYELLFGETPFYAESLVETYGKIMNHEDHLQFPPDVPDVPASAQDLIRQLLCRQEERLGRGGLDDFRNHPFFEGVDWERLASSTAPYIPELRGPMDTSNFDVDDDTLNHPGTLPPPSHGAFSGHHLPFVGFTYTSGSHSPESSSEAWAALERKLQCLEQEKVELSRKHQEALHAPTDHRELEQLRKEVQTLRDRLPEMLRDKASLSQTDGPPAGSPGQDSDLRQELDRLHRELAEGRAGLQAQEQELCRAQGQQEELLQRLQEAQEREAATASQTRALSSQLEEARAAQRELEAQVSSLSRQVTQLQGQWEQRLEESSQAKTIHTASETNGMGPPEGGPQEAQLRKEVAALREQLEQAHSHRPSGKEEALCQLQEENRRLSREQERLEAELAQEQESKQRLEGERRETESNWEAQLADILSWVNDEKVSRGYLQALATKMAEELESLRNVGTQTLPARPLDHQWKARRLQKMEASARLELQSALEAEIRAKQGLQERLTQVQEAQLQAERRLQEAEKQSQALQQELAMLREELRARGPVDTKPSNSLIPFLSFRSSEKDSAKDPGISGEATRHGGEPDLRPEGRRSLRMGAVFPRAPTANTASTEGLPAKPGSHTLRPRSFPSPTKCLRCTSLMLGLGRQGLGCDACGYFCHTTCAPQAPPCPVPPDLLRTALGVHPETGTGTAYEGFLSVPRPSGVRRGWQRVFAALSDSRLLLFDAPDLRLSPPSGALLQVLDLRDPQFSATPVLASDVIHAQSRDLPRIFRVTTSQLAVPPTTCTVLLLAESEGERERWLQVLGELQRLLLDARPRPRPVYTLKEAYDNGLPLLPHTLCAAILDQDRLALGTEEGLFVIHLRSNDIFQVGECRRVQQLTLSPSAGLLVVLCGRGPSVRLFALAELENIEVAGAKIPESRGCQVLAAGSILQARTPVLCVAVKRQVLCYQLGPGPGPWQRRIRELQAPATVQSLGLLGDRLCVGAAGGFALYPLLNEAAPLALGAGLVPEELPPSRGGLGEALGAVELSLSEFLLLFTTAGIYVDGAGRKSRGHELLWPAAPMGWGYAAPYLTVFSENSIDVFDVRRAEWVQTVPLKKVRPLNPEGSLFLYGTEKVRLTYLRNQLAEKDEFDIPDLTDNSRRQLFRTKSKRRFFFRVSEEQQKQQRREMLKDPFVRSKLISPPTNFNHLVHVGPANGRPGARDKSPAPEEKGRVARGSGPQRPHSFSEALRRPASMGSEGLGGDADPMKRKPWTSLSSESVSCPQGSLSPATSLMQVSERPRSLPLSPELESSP
Chain of Receptor-interacting serine/threonine-protein kinase 2 (Homo sapiens) (O43353 whole entry, the tested form may be a part): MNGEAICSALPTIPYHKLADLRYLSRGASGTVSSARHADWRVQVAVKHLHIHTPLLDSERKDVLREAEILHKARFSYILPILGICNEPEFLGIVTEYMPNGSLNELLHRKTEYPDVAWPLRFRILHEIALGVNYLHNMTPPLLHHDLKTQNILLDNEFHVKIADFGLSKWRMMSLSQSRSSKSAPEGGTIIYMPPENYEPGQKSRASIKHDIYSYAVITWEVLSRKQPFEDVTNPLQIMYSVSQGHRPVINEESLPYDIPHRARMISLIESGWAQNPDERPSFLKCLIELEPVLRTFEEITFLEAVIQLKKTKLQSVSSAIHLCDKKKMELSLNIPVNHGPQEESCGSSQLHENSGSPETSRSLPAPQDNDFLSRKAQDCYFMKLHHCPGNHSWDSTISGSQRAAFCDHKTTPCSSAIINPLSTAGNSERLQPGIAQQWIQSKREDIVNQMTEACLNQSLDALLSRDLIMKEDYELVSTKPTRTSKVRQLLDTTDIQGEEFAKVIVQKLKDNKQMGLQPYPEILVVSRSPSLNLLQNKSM
Chain of Mitogen-activated protein kinase kinase kinase 15 (Homo sapiens) (Q6ZN16 whole entry, the tested form may be a part): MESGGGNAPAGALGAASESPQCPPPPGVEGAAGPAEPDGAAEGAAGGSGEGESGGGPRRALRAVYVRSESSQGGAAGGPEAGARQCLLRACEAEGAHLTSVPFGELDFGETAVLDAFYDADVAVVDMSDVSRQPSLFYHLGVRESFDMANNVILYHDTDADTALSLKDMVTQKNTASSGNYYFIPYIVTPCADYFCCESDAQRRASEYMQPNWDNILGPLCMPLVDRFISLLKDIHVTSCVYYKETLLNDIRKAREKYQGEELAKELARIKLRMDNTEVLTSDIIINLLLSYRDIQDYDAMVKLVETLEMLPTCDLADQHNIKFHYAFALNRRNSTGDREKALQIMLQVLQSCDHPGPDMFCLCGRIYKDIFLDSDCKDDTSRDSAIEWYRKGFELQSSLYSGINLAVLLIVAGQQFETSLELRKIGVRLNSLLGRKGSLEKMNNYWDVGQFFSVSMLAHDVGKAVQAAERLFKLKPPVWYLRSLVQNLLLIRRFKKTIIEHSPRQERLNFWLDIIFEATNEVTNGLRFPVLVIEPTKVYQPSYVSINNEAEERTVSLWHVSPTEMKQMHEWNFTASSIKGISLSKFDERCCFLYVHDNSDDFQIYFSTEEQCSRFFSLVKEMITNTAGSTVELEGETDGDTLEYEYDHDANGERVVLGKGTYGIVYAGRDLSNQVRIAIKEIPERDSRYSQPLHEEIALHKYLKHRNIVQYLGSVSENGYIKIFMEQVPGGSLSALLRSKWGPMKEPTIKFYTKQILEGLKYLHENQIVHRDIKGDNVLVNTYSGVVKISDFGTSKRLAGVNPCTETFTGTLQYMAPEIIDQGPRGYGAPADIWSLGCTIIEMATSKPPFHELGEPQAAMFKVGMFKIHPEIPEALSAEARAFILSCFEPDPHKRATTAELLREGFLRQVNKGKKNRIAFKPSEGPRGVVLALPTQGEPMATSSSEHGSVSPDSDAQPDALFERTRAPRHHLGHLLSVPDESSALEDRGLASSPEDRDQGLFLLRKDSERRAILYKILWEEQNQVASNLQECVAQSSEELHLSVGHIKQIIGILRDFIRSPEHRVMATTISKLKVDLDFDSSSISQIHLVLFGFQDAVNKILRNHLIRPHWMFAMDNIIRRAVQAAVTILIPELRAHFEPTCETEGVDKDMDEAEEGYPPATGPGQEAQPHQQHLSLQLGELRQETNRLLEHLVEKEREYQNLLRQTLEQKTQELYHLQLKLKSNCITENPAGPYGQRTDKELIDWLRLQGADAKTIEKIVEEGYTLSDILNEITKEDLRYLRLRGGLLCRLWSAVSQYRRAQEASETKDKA
Chain of Glycogen synthase kinase-3 beta (Homo sapiens) (P49841 whole entry, looked up, the tested form may be a part): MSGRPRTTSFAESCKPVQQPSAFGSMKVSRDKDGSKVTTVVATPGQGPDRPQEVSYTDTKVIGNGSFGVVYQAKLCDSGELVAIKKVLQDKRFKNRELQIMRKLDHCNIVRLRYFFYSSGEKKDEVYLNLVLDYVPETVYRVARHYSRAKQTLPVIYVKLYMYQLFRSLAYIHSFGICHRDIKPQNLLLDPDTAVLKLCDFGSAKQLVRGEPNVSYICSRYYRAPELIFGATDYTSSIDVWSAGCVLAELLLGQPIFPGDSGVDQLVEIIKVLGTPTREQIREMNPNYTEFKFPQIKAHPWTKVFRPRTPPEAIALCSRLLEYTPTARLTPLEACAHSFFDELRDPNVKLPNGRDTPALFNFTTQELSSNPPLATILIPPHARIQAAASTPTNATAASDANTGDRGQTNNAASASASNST

`C=CC(=O)Nc1ccccc1Nc1nc(Nc2ccc(N3CCN(C)CC3)cc2)ncc1C(=O)Nc1c(C)cccc1Cl`: the Activity in experiment [1] was 90%; in experiment [2] it was 0.15%; in experiment [3], 100%; in experiment [4], 100%; in experiment [5] it was 100%; in experiment [6], 100%. The Activity amounted to 73% in experiment [7]; 85% in [8]; 98% in experiment [9]; 100% in [10]; 80% in experiment [11]; 81% in experiment [12]. Also, the Activity in [13] amounted to 100%; in experiment [14] it was 99%; in experiment [15], 100%; in experiment [16], 100%; in [17] it was 100%; in experiment [18], 94%. Further, the Activity in [19] was 100%; in experiment [20] it was 97%.
